# Measured values: ChEMBL document CHEMBL3272325, “Structure-activity relationships of dimeric Catharanthus alkaloids. 1. Deacetylvinblastine amide (vindesine) sulfate” (J Med Chem, 1978)
# Key:
# [1] = Antitumor activity against mouse Ridgeway osteogenic sarcoma cells allografted in mouse at 1 to 2 mg/kg/day, ip; assay type: functional; details: route intraperitoneal
# Summary of the method: (§1)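 Sulfate salts given ip on days 1-9 against ROS and GLS in mice; tumor growth scored as percent inhibition versus controls (+++ = 75-100%, ++ = 50-75%, ± = under 25%).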
# [2] = Antitumor activity against mouse Gardner lymphosarcoma cell allografted in mouse at 1.0 to 2.0 mg/kg/day, ip; assay type: functional; details: route intraperitoneal; summary of the method: as §1
structure (smiles),measurement,setting,value
CC[C@]1(O)C[C@@H]2C[C@H](c3cc4c(cc3OC)N(C)[C@H]3[C@@](O)(C(=O)NN)[C@H](O)[C@]5(CC)C=CCN6CC[C@]43[C@@H]65)c3[nH]c4ccccc4c3CCN(C2)C1,TGI,[1],<25%
same,TGI,[2],<25%
